Test results from PMC7564034 (Acta Pharmaceutica Sinica. B, 2019).
Read-outs that look alike come from different tables or passages of the source.

Assays:
[1] = Mice body weight in the 5FU combination study; format: in vivo, Balb/c mice harboring LoVo xenografts; conditions: 5FU 15 mg/kg/3 days i.p.; 17-day treatment
Procedure, shortened: (§1)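 LoVo-xenograft mice with all tumors above 50 mm3 were dosed i.p. for 20 days: 10 mL/kg/day, 5 mg/kg/day, and/or 5FU 15 mg/kg every 3 days. Body weight and tumor axes were recorded daily; tumor volume = 1/2 × a × b². Tumors were resected after treatment. Weight change was read after 17 days; mean ± SEM.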

LoVo xenografts = assay: Xenograft tumor growth, SMI or Rd combined with 5FU, 20-day treatment; format: in vivo, Balb/c mice; conditions: compared to vehicle + saline; SMI 10 mL/kg/day, Rd 5 mg/kg/day, 5FU 15 mg/kg/3 days i.p., 20 days
Procedure, shortened: as §1

[2] = system: LoVo colon cancer xenograft; assay: Xenograft tumor growth, SMI combined with 5FU, 14-day treatment; format: in vivo, Balb/c nude mice; conditions: compared to vehicle treated group; SMI 10 mL/kg/day, 5FU 15 mg/kg/3 days i.p., 14 days
[3] = format: in vivo, mice harboring xenograft tumors; conditions: after intraperitoneal injection of Rb1, Rc, or Rd; data not shown
FGF = assay: ELISA of FGF secretion in tumors; format: in vivo, Balb/c mice harboring LoVo xenografts; conditions: 15 days i.p.; SMI, Rd-H 5 mg/kg, Rb1, Rg1; vs vehicle
Procedure, shortened: (§2)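 Mice received test compound i.p. for 15 days. Tumors were harvested 20 min after the final dose and homogenized in RIPA buffer. VEGF and FGF were quantified by ELISA kit and normalized to protein content measured by BCA assay. Compared with vehicle.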

VEGF = assay: ELISA of VEGF secretion in tumors; format: in vivo, Balb/c mice harboring LoVo xenografts; conditions: 15 days i.p.; SMI, Rd-H 5 mg/kg, Rb1, Rg1; vs vehicle
Procedure, shortened: as §2

[4] = Constituent ratio of ginsenosides in SMI, plasma, tumor and endothelial cells; format: in vivo, Balb/c nude mice harboring LoVo xenografts; conditions: 20 min after 15-day SMI treatment
Procedure, shortened: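 Tissues were sampled 20 min after the last dose of a 15-day i.p. course. Tumors were digested 1 h in DMEM with collagenase I (2 mg/mL) and DNase I (0.1 mg/mL), then strained through 40 μm mesh. CD31+ cells were enriched with PE anti-mouse CD31 and anti-PE magnetic particles, with purity checked by CD45/viability flow cytometry; n = 3. Each ratio = concentration of the constituent / summed eight ginsenosides.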

[5] = format: in vivo, Balb/c nude mice harboring LoVo xenografts; conditions: for Cmax / Tmax: Balb/c nude, mouse, plasma, ip; for AUC0–∞ in plasma relative to those of Re, Rg1, Rg3 and Ro: after single or multiple SMI administration
Procedure, shortened: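 Male LoVo-xenograft nude mice (6 weeks old) received 10 mL/kg i.p., either once or daily for 8 days. Blood (~0.1 mL) was drawn from the oculi chorioideae vein into heparin tubes between 5 min and 96 h after the last dose, 5 mice per time point. Plasma was spun at 8000 rpm for 5 min and extracted with methanol. AUC0–∞ and the multiple/single ratio were derived.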

[6] = format: in vivo, Balb/c nude mice harboring LoVo xenografts; conditions: 8-day vs single SMI 10 mL/kg/day i.p.

Detection in plasma or tumor tissues [3] | Constituent ratio in TECs [4] [%] | Constituent ratio in plasma [4] [%] | Constituent ratio in tumor tissues [4] [%] | Cmax ([5]; 10 mL/kg) [ng/mL] | Tmax ([5]; 10 mL/kg) [h] | Cmax ([5]; 10 mL/kg/day) [ng/mL] | Tmax ([5]; 10 mL/kg/day) [h] | AUC0–∞ in plasma relative to those of Re, Rg1, Rg3 and Ro [5] | AUC0–∞ ratio Multiple/Single in tumors [6] | SMILES | Suppression of the increase of mice body weight [1] [%] | Suppression of tumor growth (LoVo xenografts) [%] | Suppression of tumor growth [2] [%] | Suppression of the secretion of FGF in tumors (FGF) [%] | Reduction of the secretion of VEGF in tumors (VEGF) [%]
 |  |  |  |  |  |  |  |  |  | O=c1[nH]cc(F)c(=O)[nH]1 [5FU, 5-fluorouracil] | 65 | 17 | 49.0 |  | 
neither Rg3 nor CK could be detected |  |  |  |  |  |  |  |  |  | CC(C)=CCC[C@](C)(O[C@@H]1O[C@H](CO)[C@@H](O)[C@H](O)[C@H]1O)[C@H]1CC[C@]2(C)[C@@H]1[C@H](O)C[C@@H]1[C@@]3(C)CC[C@H](O)C(C)(C)[C@@H]3CC[C@]12C [CK, compound K] |  |  |  |  | 
 | 14.9 | 34.5 | 21.9 | 20600 | 1 | 49400 | 2 | more than 20 times | 1.64 | CC(C)=CCC[C@](C)(O[C@@H]1O[C@H](CO[C@@H]2O[C@H](CO)[C@@H](O)[C@H](O)[C@H]2O)[C@@H](O)[C@H](O)[C@H]1O)[C@H]1CC[C@]2(C)[C@@H]1[C@H](O)C[C@@H]1[C@@]3(C)CC[C@H](O[C@@H]4O[C@H](CO)[C@@H](O)[C@H](O)[C@H]4O[C@@H]4O[C@H](CO)[C@@H](O)[C@H](O)[C@H]4O)C(C)(C)[C@@H]3CC[C@]12C [Rb1, ginsenoside Rb1] |  |  |  | 99 | 15
 |  |  |  | 7800 | 4 | 16900 | 2 | more than 20 times | 5.67 | CC(C)=CCC[C@](C)(O[C@@H]1O[C@H](CO[C@@H]2O[C@@H](CO)[C@H](O)[C@H]2O)[C@@H](O)[C@H](O)[C@H]1O)[C@H]1CC[C@]2(C)[C@@H]1[C@H](O)C[C@@H]1[C@@]3(C)CC[C@H](O[C@@H]4O[C@H](CO)[C@@H](O)[C@H](O)[C@H]4O[C@@H]4O[C@H](CO)[C@@H](O)[C@H](O)[C@H]4O)C(C)(C)[C@@H]3CC[C@]12C [Rc] |  |  |  |  | 
